Measured values pooled from the literature.
Lines come from different studies, so protocols differ.
Target: Platelet-derived growth factor receptor beta (PDGFRB, Homo sapiens, UniProt P09619)

SMILES | effect on | technique | concentration | remaining binding
CCN(CC)CCCCNc1ncc2cc(-c3cc(OC)cc(OC)c3)c(NC(=O)NC(C)(C)C)nc2n1 | cell-free assay | competition with immobilised ligand | 1 µM | 38%
CCC(=N\O)/C(C)=C/c1ccc(F)cc1 | cell-free assay | competition with immobilised ligand | 1 µM | 100%
N#Cc1ccccc1CSc1nnc2c(n1)[nH]c1ccccc12 | binding | competition with immobilised ligand | 10 µM | 91%
COc1cnc(Nc2cccc(S(N)(=O)=O)c2)nc1N1CCN(c2ccccc2)CC1 | binding | competition with immobilised ligand | 1 µM | 87%
CC1CCCN1c1nccc(-c2cnn3ncccc23)n1 (stereo not shown) | binding | – | 1 µM | 100%
O=C(c1ccc(Nc2nccc(-c3cc4ccccc4s3)n2)cc1)N1CCC(N2CCCC2)CC1 | binding | competition with immobilised ligand | 1 µM | 11%
Nc1ncc2c(n1)-c1c([nH]c3ccc(C#CC4CC4)cc13)CCCC2 | binding | competition with immobilised ligand | 1 µM | 100%
Cc1nccc(COC(=O)N2C[C@@H]3[C@@H](CNC(=O)c4ccc5[nH]nnc5c4)[C@@H]3C2)n1 | cell-free assay | competition with immobilised ligand | 1 µM | 84%
CN(C)c1nccc(-c2cnc3ncccn23)n1 | binding | – | 1 µM | 90%
N#CC1(c2ccccn2)CCN(Cc2cc(C(=O)N3CCCC3)c(=O)n3ccccc23)CC1 | cell-free assay | competition with immobilised ligand | 1 µM | 86%
COc1ccnn2ncc(-c3ccnc(N(C)C)n3)c12 | binding | – | 1 µM | 100%
O=C(c1ccc(Nc2ncc(Cl)c(-c3ccc(Cl)s3)n2)cc1)N1CCC(N2CCCC2)CC1 | binding | competition with immobilised ligand | 1 µM | 0%
N[C@@H]1CCN(c2nccc(-c3cnn4ncccc34)n2)C1 | binding | – | 1 µM | 100%
C=CC(=O)N1CCC(C(=O)NCC(=O)N2CCN(c3nc(-c4cnc(N)nc4C(F)F)nc(N4CCOCC4)n3)CC2)CC1 | binding | competition with immobilised ligand | 1 µM | 100%
COCCOc1nc(-c2ccc(Cl)nc2)nc2c1CN(C(=O)c1ncn3ccccc13)CC2 | cell-free assay | competition with immobilised ligand | 0.1 µM | 100%
COc1ncc2cc3ccccc3nc2c1C#N | cell-free assay | competition with immobilised ligand | 5 µM | 97%
Cc1cnn2ncc(-c3ccnc(N(C)C)n3)c2c1 | binding | – | 1 µM | 100%
C[C@@H]1CN(c2ccc3ncc(-c4ccc5[nH]nc(C6CC6)c5c4)n3n2)C[C@H](C)O1 | binding | competition with immobilised ligand | 50 nM | 87%
CS(=O)(=O)NCC[C@H](NC(=O)c1cncc2c1cnn2-c1ccc(F)cc1)c1ccnc(S(C)(=O)=O)c1 | cell-free assay | competition with immobilised ligand | 1 µM | 100%
O=C(NCC1CCOCC1)c1n[nH]cc1NC(=O)c1c(F)cccc1F | binding | competition with immobilised ligand | 1 µM | 99%
Cc1cnc(Nc2ccc(C(=O)N3CCC(N4CCCC4)CC3)cc2)nc1-c1cc2ccccc2s1 | binding | competition with immobilised ligand | 1 µM | 0.4%
CC(=O)N1CCC(c2ccc(C(=O)NC(=N)N)cc2C(F)(F)F)CC1 | cell-free assay | competition with immobilised ligand | 1 µM | 100%
CN(C)c1nccc(-c2cnn3ncccc23)n1 | binding | – | 1 µM | 100%
CC(=O)C1=C(C)N(c2cccc(C(F)(F)F)c2)C(=O)N[C@@H]1c1ccc(C#N)nc1 | cell-free assay | competition with immobilised ligand | 1 µM | 94%
COC(=O)Nc1nc2ccc(C(=O)c3ccccc3)cc2[nH]1 | cell-free assay | competition with immobilised ligand | 10 µM | 3.2%
